# From ChEMBL document CHEMBL5325390, “1,2,4-Triazole-3-thione analogues with an arylakyl group at position 4 as metallo-β-lactamase inhibitors” (Bioorg Med Chem, 2022)
# Tests used:
# [1] = Binding affinity to VIM-4 (unknown origin) expressed in Escherichia coli BL21(DE3) assessed as inhibition constant by measuring rate of substrate hydrolysis by UV-Vis spectrophotometric analysis
# Procedure, shortened: (§1)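 Purified MBL (1–70 nM) with 150 µM imipenem or meropenem as reporter substrate, 50 mM HEPES pH 7.5, 30 °C. Hydrolysis followed by absorbance at 300 nm without and with inhibitor (0.5 µM–1 mM). Ki from the slope of v0/vi vs [I] under a competitive model, or from Dixon plots varying inhibitor and substrate. […] Triplicate, mean ± SD.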
# [2] = Binding affinity to IMP1 (unknown origin) expressed in Escherichia coli BL21(DE3) assessed as inhibition constant by measuring rate of substrate hydrolysis by UV-Vis spectrophotometric analysis; procedure, shortened: as §1
# [3] = system: metallo-β-lactamase VIM-2 (Pseudomonas aeruginosa); assay: Inhibition of VIM-2 (unknown origin) expressed in Escherichia coli BL21(DE3) assessed as substrate hydrolysis at 100 uM by UV-Vis spectrophotometric analysis relative to control
# Beta-lactamase VIM-1 = Beta-lactamase VIM-1 (Bacteria, UniProt Q8GDC1); assay: Binding affinity to VIM-1 (unknown origin) expressed in Escherichia coli BL21(DE3) assessed as inhibition constant by measuring rate of substrate hydrolysis by UV-Vis spectrophotometric analysis; procedure, shortened: as §1
# [4] = Binding affinity to VIM-2 (unknown origin) expressed in Escherichia coli BL21(DE3) assessed as inhibition constant by measuring rate of substrate hydrolysis by UV-Vis spectrophotometric analysis; procedure, shortened: as §1
# [5] = molecular target: Metallo-beta-lactamase type 2 (Bacteria, UniProt C7C422); assay: Binding affinity to NDM1 (unknown origin) expressed in Escherichia coli BL21(DE3) assessed as inhibition constant by measuring rate of substrate hydrolysis by UV-Vis spectrophotometric analysis; procedure, shortened: as §1
# Klebsiella pneumoniae [6] = assay: Antimicrobial synergistic activity against blaVIM-1-producing multidrug-resistant Klebsiella pneumoniae 7023 clinical isolate assessed as meropenem MIC at 32 ug/ml by CLSI based broth microdilution method (reference value: 16 ug/ml); format: functional; conditions: dose 32 µg/ml
# Klebsiella pneumoniae [7] = assay: Antimicrobial synergistic activity against blaVIM-4-producing multidrug-resistant Klebsiella pneumoniae VA416/02 clinical isolate assessed as meropenem MIC at 32 ug/ml by CLSI based broth microdilution method (reference value: 16 ug/ml); format: functional; conditions: dose 32 µg/ml
# Escherichia coli = assay: Synergistic antimicrobial activity against blaNDM-1-producing multidrug-resistant Escherichia coli SI-004M clinical isolate assessed as meropenem MIC at 32 ug/ml by CLSI based microdilution method (reference value: 64 ug/ml); format: functional; conditions: dose 32 µg/ml
# [8] = molecular target: Metallo-beta-lactamase type 2 (Bacteria) (UniProt C7C422); assay: Inhibition of NDM1 (unknown origin) expressed in Escherichia coli BL21(DE3) assessed as substrate hydrolysis at 100 uM by UV-Vis spectrophotometric analysis relative to control
# Procedure, shortened: (§2)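 Single-point screen at 100 or 200 µM inhibitor against purified MBL (1–70 nM) with 150 µM imipenem or meropenem reporter substrate, 50 mM HEPES pH 7.5, 30 °C. Initial hydrolysis rate read by absorbance at 300 nm and compared with the uninhibited reaction. Triplicate.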
# [9] = system: metallo-β-lactamase IMP-1 (Pseudomonas aeruginosa); assay: Inhibition of IMP1 (unknown origin) expressed in Escherichia coli BL21(DE3) assessed as substrate hydrolysis at 100 uM by UV-Vis spectrophotometric analysis relative to control
# [10] = molecular target: Metallo-beta-lactamase type 2 (Bacteria) (UniProt C7C422); assay: Inhibition of NDM1 (unknown origin) expressed in Escherichia coli BL21(DE3) assessed as substrate hydrolysis at 200 uM by UV-Vis spectrophotometric analysis relative to control; procedure, shortened: as §2
# [11] = system: metallo-β-lactamase VIM-2 (Pseudomonas aeruginosa); assay: Inhibition of VIM-2 (unknown origin) expressed in Escherichia coli BL21(DE3) assessed as substrate hydrolysis at 200 uM by UV-Vis spectrophotometric analysis relative to control
# [12] = system: metallo-β-lactamase IMP-1 (Pseudomonas aeruginosa); assay: Inhibition of IMP1 (unknown origin) expressed in Escherichia coli BL21(DE3) assessed as substrate hydrolysis at 200 uM by UV-Vis spectrophotometric analysis relative to control
# [13] = system: metallo-β-lactamase VIM-4 (Pseudomonas aeruginosa); assay: Inhibition of VIM-4 (unknown origin) expressed in Escherichia coli BL21(DE3) assessed as substrate hydrolysis at 100 uM by UV-Vis spectrophotometric analysis relative to control
# [14] = system: metallo-β-lactamase VIM-4 (Pseudomonas aeruginosa); assay: Inhibition of VIM-4 (unknown origin) expressed in Escherichia coli BL21(DE3) assessed as substrate hydrolysis at 200 uM by UV-Vis spectrophotometric analysis relative to control
# Metallo-beta-lactamase type 2 (Bacteria), sequence (C7C422 whole entry): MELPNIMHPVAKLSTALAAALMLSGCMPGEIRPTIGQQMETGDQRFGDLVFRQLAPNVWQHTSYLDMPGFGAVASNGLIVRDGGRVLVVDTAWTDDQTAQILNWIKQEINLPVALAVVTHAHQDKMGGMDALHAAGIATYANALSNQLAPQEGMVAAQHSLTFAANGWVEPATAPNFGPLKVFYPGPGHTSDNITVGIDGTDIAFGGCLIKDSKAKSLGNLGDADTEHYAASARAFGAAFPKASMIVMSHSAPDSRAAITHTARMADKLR
# Metallo-beta-lactamase type 2, sequence (C7C422 whole entry): as above
SMILES,Ki [1],Ki ([2]; read-out: Ki),inhibition [3],Ki (Beta-lactamase VIM-1),Ki [4],Ki ([5]; read-out: Ki),MIC (Klebsiella pneumoniae [6]),MIC (Klebsiella pneumoniae [7]),MIC (Escherichia coli),inhibition [8],inhibition [9],inhibition [10],inhibition [11],inhibition [12],Ki ([2]; read-out: Ki(app)),Ki ([5]; read-out: Ki(app)),inhibition [13],inhibition [14]
S=c1[nH]nc(-c2cc(Cl)cc(Cl)c2)n1/N=C/c1ccc(OCc2ccccc2)cc1,0.6 µM,0.1 µM,< 30%,–,–,–,–,–,–,–,–,–,–,–,–,–,–,–
COc1ccc(O)c(-c2n[nH]c(=S)n2CCc2ccccc2)c1,1.5 µM,20.2 µM,–,1.9 µM,3.9 µM,6.8 µM,4 µg/mL,2 µg/mL,64 µg/mL,–,–,–,–,–,–,–,–,–
Oc1ccc(CCn2c(-c3cc(-c4ccccc4)ccc3O)n[nH]c2=S)c(O)c1,0.85 µM,–,–,0.76 µM,1.9 µM,–,1 µg/mL,2 µg/mL,64 µg/mL,38%,44%,–,–,–,–,–,–,–
O=C1OC(Cn2c(-c3ccc(-c4ccccc4)cc3)n[nH]c2=S)c2ccccc21 (configuration not stated),–,–,< 30%,–,–,–,–,–,–,< 30%,48%,< 50%,< 50%,–,–,–,–,–
COc1ccc(O)c(-c2n[nH]c(=S)n2[C@@H]2C[C@H]2c2ccccc2)c1,2.5 µM,4.6 µM,41%,2.2 µM,–,9.5 µM,4 µg/mL,2 µg/mL,32 µg/mL,–,–,–,–,–,–,–,–,–
Sc1nnc(-c2ccccc2)n1-c1ccccc1,–,–,–,3.2 µM,16 µM,–,–,–,–,< 30%,–,–,–,–,–,–,–,–
O=C1OC(Cn2c(-c3ccccc3)n[nH]c2=S)c2ccccc21 (configuration not stated),7.8 µM,–,< 30%,0.75 µM,–,–,2 µg/mL,2 µg/mL,64 µg/mL,51%,< 30%,–,< 50%,< 50%,–,–,–,–
Cc1ccccc1CCn1c(-c2ccccc2)n[nH]c1=S,–,–,< 30%,–,–,–,–,–,–,< 30%,< 30%,< 50%,< 50%,< 50%,–,–,–,–
O=C1OC(Cn2c(-c3cccc(-c4ccccc4)c3)n[nH]c2=S)c2ccccc21 (configuration not stated),–,–,< 30%,–,–,–,–,–,–,< 30%,< 30%,< 50%,< 50%,< 50%,–,–,–,–
COc1ccc(O)c(-c2n[nH]c(=S)n2CCc2ccc(O)cc2)c1,1.9 µM,–,–,1.6 µM,3.9 µM,–,2 µg/mL,2 µg/mL,–,< 30%,< 30%,< 50%,–,< 50%,–,–,–,–
O=C(O)c1ccccc1CCn1c(-c2cccc(-c3ccccc3)c2)n[nH]c1=S,2.1 µM,–,–,–,0.08 µM,–,–,–,–,< 30%,< 30%,–,–,–,–,–,–,–
Oc1ccc(/C=N/n2c(-c3ccccc3-c3ccccc3)n[nH]c2=S)c(O)c1,9 µM,12 µM,–,–,4.5 µM,6.4 µM,–,–,–,–,–,–,–,–,–,–,–,–
Cc1ccccc1-c1n[nH]c(=S)n1CCc1ccccc1,2.4 µM,–,–,3.3 µM,9.4 µM,–,4 µg/mL,4 µg/mL,–,< 30%,–,< 50%,–,–,14 µM,–,–,–
S=c1[nH]nc(-c2ccccc2)n1CCc1ccccc1,2.1 µM,–,< 30%,3.2 µM,–,–,2 µg/mL,2 µg/mL,64 µg/mL,< 30%,< 30%,< 50%,< 50%,< 50%,–,–,–,–
Oc1ccc(CCn2c(-c3ccccc3)n[nH]c2=S)c(O)c1,4.1 µM,27 µM,< 30%,5.1 µM,–,–,4 µg/mL,2 µg/mL,–,–,–,–,< 50%,–,–,42 µM,–,–
Oc1ccc(CCn2c(-c3ccccc3)n[nH]c2=S)cc1,2.3 µM,42 µM,–,2.1 µM,6.1 µM,12 µM,4 µg/mL,4 µg/mL,64 µg/mL,–,–,–,–,–,–,–,–,–

SMILES,Ki [1],Ki ([2]; read-out: Ki),inhibition [3],Ki (Beta-lactamase VIM-1),Ki [4],Ki ([5]; read-out: Ki),MIC (Klebsiella pneumoniae [6]),MIC (Klebsiella pneumoniae [7]),MIC (Escherichia coli),inhibition [8],inhibition [9],inhibition [10],inhibition [11],inhibition [12],Ki ([2]; read-out: Ki(app)),Ki ([5]; read-out: Ki(app)),inhibition [13],inhibition [14]
S=c1[nH]nc(-c2ccc3ccccc3c2)n1[C@@H]1C[C@H]1c1ccccc1,–,–,< 30%,–,–,–,–,–,–,< 30%,< 30%,< 50%,< 50%,< 50%,–,–,35%,–
O=C(O)c1ccc(-n2c(S)nnc2-c2ccccc2)cc1,–,–,–,–,–,–,–,–,–,< 30%,–,–,–,–,–,–,–,–
S=c1[nH]nc(-c2cccc(-c3ccccc3)c2)n1[C@@H]1C[C@H]1c1ccccc1,–,–,< 30%,–,–,–,–,–,–,69%,< 30%,–,< 50%,< 50%,–,–,< 30%,< 50%
CC(Cn1c(-c2ccccc2)n[nH]c1=S)c1ccccc1 (configuration not stated),–,–,< 30%,–,–,–,–,–,–,< 30%,55%,< 50%,< 50%,–,–,–,< 30%,< 50%
S=c1[nH]nc(-c2ccc3ccccc3c2)n1CCc1ccccc1,–,–,< 30%,3.7 µM,–,–,–,–,–,< 30%,< 30%,< 50%,< 50%,< 50%,–,–,< 30%,< 50%
O=C(O)c1ccccc1/C=N/n1c(-c2cccc(-c3ccccc3)c2)n[nH]c1=S,0.04 µM,17.7 µM,–,–,0.2 µM,4.2 µM,–,–,–,–,–,–,–,–,–,–,–,–
Cn1cccc1-c1n[nH]c(=S)n1CC1OC(=O)c2ccccc21 (configuration not stated),2.5 µM,–,38%,2.2 µM,–,–,2 µg/mL,2 µg/mL,32 µg/mL,31%,30%,–,–,–,–,–,–,–
Oc1cccc(CCn2c(-c3cccc(-c4ccccc4)c3)n[nH]c2=S)c1O,0.8 µM,20 µM,–,0.7 µM,1.8 µM,22.4 µM,16 µg/mL,4 µg/mL,32 µg/mL,–,–,–,–,–,–,–,–,–
FC(F)(F)c1ccc(CCn2c(-c3ccccc3)n[nH]c2=S)cc1,–,–,< 30%,–,–,–,–,–,–,< 30%,< 30%,< 50%,< 50%,< 50%,–,–,–,–
Oc1ccc(CCn2c(-c3ccc4ccccc4c3)n[nH]c2=S)cc1,3.2 µM,24 µM,< 30%,3.3 µM,–,–,–,–,–,< 30%,–,< 50%,< 50%,–,–,–,–,–
Oc1ccc(CCn2c(-c3ccccc3-c3ccccc3)n[nH]c2=S)c(O)c1,60 µM,–,35%,27 µM,–,15.2 µM,–,–,–,–,< 30%,–,–,< 50%,–,–,–,–
Cc1ccccc1-c1n[nH]c(=S)n1CCc1ccc(O)cc1,1.6 µM,–,–,–,–,–,–,–,–,< 30%,56%,< 50%,–,–,–,–,–,–
O=C1OC(Cn2c(-c3ccc4ccccc4c3)n[nH]c2=S)c2ccccc21 (configuration not stated),8.2 µM,9.8 µM,< 30%,6.3 µM,–,–,–,–,–,–,–,–,< 50%,–,–,28 µM,–,–
O=C(NCc1ccccc1)c1ccccc1CCn1c(-c2ccccc2)n[nH]c1=S,–,–,< 30%,–,–,–,–,–,–,45%,45%,–,< 50%,–,–,–,< 30%,< 50%
COc1ccc(O)c(-c2n[nH]c(=S)n2CCc2ccc(OCc3ccccc3)cc2)c1,0.54 µM,–,< 30%,11.1 µM,–,–,–,–,–,< 30%,35%,< 50%,< 50%,–,–,–,–,–
